Source: publication PMC2965777 (Biochemistry, 2010)

Key:
YAQ12A [1] = test: Sedimentation assay of YAQ12A aggregation; assay type: biochemical
Method in brief: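 Disaggregated peptide was diluted to 100 µM in 10 mM sodium phosphate, pH 7.40, and held at 37 °C without agitation, with or without inhibitor added as lyophilized aliquots. After 98,000 × g for 1 h at 22 °C, 100 µL of the top third went onto analytical C18 RP-HPLC (A220, isocratic water:acetonitrile:TFA 87.5:12.5:0.1). Monomer was quantified from peak area against a standard curve; mean ± S.D. of three replicates.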

YAQ12A [2] = test: Electron microscopy of YAQ12A fibrillation products; assay type: biochemical; details: 100 μM YAQ12A with 500 μM 5QMe2, 40 h, 37 °C
Method in brief: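 Aggregation products imaged by electron microscopy after incubating monomeric peptide in 10 mM sodium phosphate, pH 7.40, for 40 h at 37 °C, with or without inhibitor. Micrographs were recorded at 15,000 or 39,000× magnification, plus 1.4× from the CCD camera.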

[3] = Sedimentation equilibrium analytical ultracentrifugation of 5QMe2 alone; assay type: physicochemical
Method in brief: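 Equilibrium sedimentation of inhibitor alone at 100 µM, 500 µM and 1 mM in 10 mM sodium phosphate, pH 7.40, at 20 °C, in six-sector cells with hourly scans. Rotor speed ran 3000 rpm (1 scan), 36,000 (16), 48,000 (13) and 60,000 rpm (19). A280 was used (A230 for 100 µM). Molecular weight came from global analysis of the three concentrations at each speed.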

[4] = Size exclusion chromatography, apparent molecular weight; assay type: physicochemical; details: Superdex Peptide 10/300; 10 mM sodium phosphate, 10 mM NaCl, pH 7.40; 0.5 mL/min; 100 μM YAQ12A, 170 μM 5QMe2; 230 nm

association state of the inhibitor alone ([3]; 100, 500 and 1000 μM, three rotor speeds): monomeric
molecular weight of 5QMe2 alone, three concentrations analysed globally ([3]; rotor speed 36,000 rpm): 988.5
molecular weight of 5QMe2 alone, three concentrations analysed globally ([3]; rotor speed 48,000 rpm): 1000.0
molecular weight of 5QMe2 alone, three concentrations analysed globally ([3]; rotor speed 60,000 rpm): 980.1
MW^app by size exclusion chromatography [4]: ~ 1176.0
Substance: Anth-K-Q-Q(Me2)-Q-Q(Me2)-Q-CONH2 [5QMe2]
time after which more rapid loss of soluble YAQ12A follows the lag period (YAQ12A [1]; 100 μM YAQ12A with 100 μM 5QMe2, time course, 37 °C): ~ 70 h
aggregation of YAQ12A over the time course (YAQ12A [1]; 100 μM YAQ12A with 1 mM 5QMe2, time course to 110 h, 37 °C): no aggregation was observed for the entire time period
reversal of YAQ12A aggregation (YAQ12A [1]; 1 mM 5QMe2 added to 100 μM YAQ12A after 10 or 20 h of aggregation): did not reverse aggregation
fibril formation of YAQ12A by electron microscopy (YAQ12A [2]): abrogates fibril formation
